In ChEMBL document CHEMBL1124186, “Synthesis and evaluation of tylosin-related macrolides modified at the aldehyde function: a new series of orally effective antibiotics” (1988):
≈ marks a conversion by molar mass, not a printed value.

Key:
Haemophilus influenzae = experiment: In vitro antimicrobial activity against Haemophilus influenzae.; format: functional
Staphylococcus aureus = experiment: In vitro antimicrobial activity against Staphylococcus aureus X1; format: functional
Streptococcus pneumoniae [1] = experiment: In vivo effective dose against experimental infections in mice Streptococcus pneumoniae park when administered orally; format: functional; conditions: po
Streptococcus pneumoniae [2] = experiment: In vivo effective dose against experimental infections in mice Streptococcus pneumoniae park when administered sc; format: functional
Streptococcus pyogenes [3] = experiment: In vivo effective dose against experimental infections in rodent caused by Streptococcus pyogenes C203 when administered sc; format: functional
Streptococcus pneumoniae [4] = experiment: In vitro antimicrobial activity against Streptococcus pneumoniae; format: functional
[5] = system: Staphylococcus epidermidis; experiment: In vitro antimicrobial activity against Staphylococcus epidermidis EPI1; format: functional
Enterococcus faecium = experiment: In vitro antimicrobial activity against Streptococcus faecium X66; format: functional, streptococcus fae-cium
Streptococcus pyogenes [6] = experiment: In vitro antimicrobial activity against Streptococcus pyogenes C203; format: functional
Streptococcus pyogenes [7] = experiment: In vivo effective dose against experimental infections in rodent caused by Streptococcus pyogenes C203 when administered orally; format: functional; conditions: po
Streptococcus pyogenes [8] = experiment: Activity against Streptococcus pyogenes C203 when administered orally; format: functional; conditions: po
In short: (§1)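 Mouse protection test: infected mice were dosed twice, at 1 and 5 h postinfection, either subcutaneously or orally. […] The result is expressed as ED50 in mg/kg × 2.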

Streptococcus pyogenes [9] = experiment: Activity against Streptococcus pyogenes C203 when administered sc; format: functional; in short: as §1
Streptococcus pyogenes [10] = experiment: Antimicrobial activity against Streptococcus pyogenes C203; format: functional

MIC (Haemophilus influenzae)	MIC (Staphylococcus aureus)	MIC (Streptococcus pneumoniae [4])	MIC [5]	MIC (Enterococcus faecium)	MIC (Streptococcus pyogenes [6])	MIC (Streptococcus pyogenes [10])	Structure (SMILES)	ED50 (Streptococcus pneumoniae [1])	ED50 (Streptococcus pneumoniae [2])	ED50 (Streptococcus pyogenes [3])	ED50 (Streptococcus pyogenes [7])	ED50 (Streptococcus pyogenes [8])	ED50 (Streptococcus pyogenes [9])
16 µg/mL (≈ 17 µM)	0.5 µg/mL (≈ 0.531 µM)	0.25 µg/mL (≈ 0.265 µM)	0.5 µg/mL (≈ 0.531 µM)	0.5 µg/mL (≈ 0.531 µM)	0.25 µg/mL (≈ 0.265 µM)		CC[C@H]1OC(=O)C[C@@H](O)[C@H](C)[C@@H](O[C@@H]2O[C@H](C)[C@@H](O)[C@H](N(C)C)[C@H]2O)[C@@H](CCOc2cccc(Oc3ccccc3)c2)C[C@@H](C)C(=O)/C=C/C(C)=C/[C@@H]1CO[C@@H]1O[C@H](C)[C@@H](O)[C@@H](OC)[C@H]1OC	46 mg/kg	> 20 mg/kg	> 10 mg/kg	35 mg/kg		
16 µg/mL (≈ 17 µM)	0.5 µg/mL (≈ 0.531 µM)	0.25 µg/mL (≈ 0.265 µM)	0.5 µg/mL (≈ 0.531 µM)	0.5 µg/mL (≈ 0.531 µM)	0.25 µg/mL (≈ 0.265 µM)		CC[C@H]1OC(=O)C[C@@H](O)[C@H](C)[C@@H](O[C@@H]2O[C@H](C)[C@@H](O)[C@H](N(C)C)[C@H]2O)[C@@H](CCOc2ccc(Oc3ccccc3)cc2)C[C@@H](C)C(=O)/C=C/C(C)=C/[C@@H]1CO[C@@H]1O[C@H](C)[C@@H](O)[C@@H](OC)[C@H]1OC	38 mg/kg	> 20 mg/kg	> 10 mg/kg	29 mg/kg		
						1 µg/mL (≈ 1.12 µM)	CC[C@H]1OC(=O)C[C@@H](O)[C@H](C)[C@@H](O[C@@H]2O[C@H](C)[C@@H](O)[C@H](N(C)C)[C@H]2OC(C)=O)[C@@H](CCOc2ccccc2)C[C@@H](C)C(=O)/C=C/C(C)=C/[C@@H]1CO[C@@H]1O[C@H](C)[C@@H](O)[C@@H](OC)[C@H]1OC					9 mg/kg	1 mg/kg
